Experiments:
[1] = In vitro whole blood and plasma incubation, radio-TLC; assay type: in vitro ADME, baboon
Outline: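 Arterial whole blood or plasma (0.5 ml) came from one baboon 1 h after HDAC-inhibitor pretreatment (0.25 mg/kg), just before radiotracer dosing. Radiotracer was added at room temperature. Percent intact radiotracer was measured by radio-TLC after 10, 20 and 30 min.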

[2] = Stability of [^18F]FAHA in medium alone; assay type: in vitro ADME; settings: incubated in medium alone; no detection of [^18F]FAC
tumor xenografts = settings: cited from earlier work
HDAC = settings: cited from earlier work
[3] = tested on: Histone Deacetylase in the baboon brain; experiment: Baboon brain PET imaging with graphical analysis; assay type: in vivo; settings: for average reduction in Vd of [^18F]FAHA: comparison of 0.5 and 0.25 mg/kg
Plasma protein binding = assay type: in vitro ADME; settings: plasma
[4] = Baboon arterial plasma analysis of unmetabolized radiotracer during PET; assay type: in vivo
[5] = cited from earlier work
Log D = assay type: physicochemical
[6] = Compartment modelling of [^18F]FAC uptake in baboon brain; assay type: in vivo; settings: one animal; fixed for all four studies
Outline: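 Two baboons. Arterial blood was sampled every 5 s for 2 min, then at longer intervals, centrifuged, and plasma counted. Brain time-activity curves from studies with the injected labelled metabolite were fitted with one- and two-compartment models. Fitted rate constants were fixed across studies to estimate metabolite brain uptake from peripheral radiotracer metabolism, using the metabolite fraction of arterial plasma input.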

plasma proteins = experiment: Plasma protein binding; assay type: in vitro ADME

O=C(C[18F])NCCCCCC(=O)Nc1ccccc1 [[^18F]FAHA, 6-([^18F]fluoroacetamido)-1-hexanoicanilide]
% Unmetabolized [^18F]FAHA after incubation in vitro (radio-TLC) ([1]; Blood-post (1h after SAHA administration, 0.25 mg/kg), time 10): 16% | % Unmetabolized [^18F]FAHA after incubation in vitro (radio-TLC) ([1]; Blood-post, time 20): 0% | % Unmetabolized [^18F]FAHA after incubation in vitro (radio-TLC) ([1]; Blood-post, time 30): 0% | % Unmetabolized [^18F]FAHA after incubation in vitro (radio-TLC) ([1]; Blood-pre (before SAHA pretreatment), time 10, room temperature): 13% | % Unmetabolized [^18F]FAHA after incubation in vitro (radio-TLC) ([1]; Blood-pre, time 20): 0% | % Unmetabolized [^18F]FAHA after incubation in vitro (radio-TLC) ([1]; Blood-pre, time 30): 0% | % Unmetabolized [^18F]FAHA after incubation in vitro (radio-TLC) ([1]; Plasma-post (1h after SAHA administration), time 10): 96% | % Unmetabolized [^18F]FAHA after incubation in vitro (radio-TLC) ([1]; Plasma-post, time 20): 96% | % Unmetabolized [^18F]FAHA after incubation in vitro (radio-TLC) ([1]; Plasma-post, time 30): 94% | % Unmetabolized [^18F]FAHA after incubation in vitro (radio-TLC) ([1]; Plasma-pre (before SAHA pretreatment), time 10): 98% | % Unmetabolized [^18F]FAHA after incubation in vitro (radio-TLC) ([1]; Plasma-pre, time 20): 94% | % Unmetabolized [^18F]FAHA after incubation in vitro (radio-TLC) ([1]; Plasma-pre, time 30): 94% | stability in medium alone [2]: stable up to 2 h | tumor to muscle ratios (tumor xenografts; between 30–60 min post-injection): 2.2–2.4 | peak uptake in tumor xenografts (tumor xenografts; peak at 30 min, rats implanted with carcinoma cells): 0.43 %ID/g | peak uptake in rat brain (HDAC): 0.44 % ID/g | peak brain uptake relative to [^18F]FAC ([3]; TACs in the same baboon): more than five times greater | fraction unbound (Plasma protein binding): 0.539 ± 0.0176 | % Unmetabolized [^18F]FAHA in baboon plasma ([4]; animal 1, Baseline, 1min after bolus injection): 45% | % Unmetabolized [^18F]FAHA in baboon plasma ([4]; animal 1, Baseline, 5min): 2% | % Unmetabolized [^18F]FAHA in baboon plasma ([4]; animal 1, Baseline, 10min): 1% | % Unmetabolized [^18F]FAHA in baboon plasma ([4]; animal 1, SAHA 0.25mg/kg iv 1 hour before, 1min): 84% | % Unmetabolized [^18F]FAHA in baboon plasma ([4]; animal 1, SAHA 0.25mg/kg iv 1 hour before, 2min): 35% | % Unmetabolized [^18F]FAHA in baboon plasma ([4]; animal 1, SAHA 0.25mg/kg iv 1 hour before, 5min): 10% | % Unmetabolized [^18F]FAHA in baboon plasma ([4]; animal 1, SAHA 0.25mg/kg iv 1 hour before, 10min): 6% | % Unmetabolized [^18F]FAHA in baboon plasma ([4]; animal 1, SAHA 0.5mg/kg iv 1 hour before, 1min): 78% | % Unmetabolized [^18F]FAHA in baboon plasma ([4]; animal 1, SAHA 0.5mg/kg iv 1 hour before, 2min): 39% | % Unmetabolized [^18F]FAHA in baboon plasma ([4]; animal 1, SAHA 0.5mg/kg iv 1 hour before, 5min): 14% | % Unmetabolized [^18F]FAHA in baboon plasma ([4]; animal 1, SAHA 0.5mg/kg iv 1 hour before, 10min): 7% | % Unmetabolized [^18F]FAHA in baboon plasma ([4]; animal 1, SAHA 1.0mg/kg iv 1 hour before, 1min): 86% | % Unmetabolized [^18F]FAHA in baboon plasma ([4]; animal 1, SAHA 1.0mg/kg iv 1 hour before, 2min): 34% | % Unmetabolized [^18F]FAHA in baboon plasma ([4]; animal 1, SAHA 1.0mg/kg iv 1 hour before, 5min): 22% | % Unmetabolized [^18F]FAHA in baboon plasma ([4]; animal 1, SAHA 1.0mg/kg iv 1 hour before, 10min): 10% | % Unmetabolized [^18F]FAHA in baboon plasma ([4]; animal 2, Baseline, 1min): 52% | % Unmetabolized [^18F]FAHA in baboon plasma ([4]; animal 2, Baseline, 2min): 6% | % Unmetabolized [^18F]FAHA in baboon plasma ([4]; animal 2, Baseline, 5min): 2% | % Unmetabolized [^18F]FAHA in baboon plasma ([4]; animal 2, Baseline, 10min): 1% | % Unmetabolized [^18F]FAHA in baboon plasma ([4]; animal 2, SAHA 0.25mg/kg iv 1 hour before, 1min): 87% | % Unmetabolized [^18F]FAHA in baboon plasma ([4]; animal 2, SAHA 0.25mg/kg iv 1 hour before, 2min): 49% | % Unmetabolized [^18F]FAHA in baboon plasma ([4]; animal 2, SAHA 0.25mg/kg iv 1 hour before, 5min): 11% | % Unmetabolized [^18F]FAHA in baboon plasma ([4]; animal 2, SAHA 0.25mg/kg iv 1 hour before, 10min): 5% | % Unmetabolized [^18F]FAHA in baboon plasma ([4]; animal 2, SAHA 0.5mg/kg iv 1 hour before, 1min): 78% | % Unmetabolized [^18F]FAHA in baboon plasma ([4]; animal 2, SAHA 0.5mg/kg iv 1 hour before, 2min): 50% | % Unmetabolized [^18F]FAHA in baboon plasma ([4]; animal 2, SAHA 0.5mg/kg iv 1 hour before, 5min): 14% | % Unmetabolized [^18F]FAHA in baboon plasma ([4]; animal 2, SAHA 0.5mg/kg iv 1 hour before, 10min): 6% | % Unmetabolized [^18F]FAHA in baboon plasma ([4]; animal 2, SAHA 1.0mg/kg iv 1 hour before, 1min): 85% | % Unmetabolized [^18F]FAHA in baboon plasma ([4]; animal 2, SAHA 1.0mg/kg iv 1 hour before, 5min): 26% | % Unmetabolized [^18F]FAHA in baboon plasma ([4]; animal 2, SAHA 1.0mg/kg iv 1 hour before, 10min): 20%

O=C(CCCCCCC(=O)Nc1ccccc1)NO [SAHA, suberanilohydroxamic acid]
effect on [^18F]FAHA radiotracer uptake (tumor xenografts; rodent tumor xenograft study): inhibit radiotracer uptake | effect on [^18F]FAHA radiotracer uptake (HDAC; rat brain study): inhibit radiotracer uptake | average % reduction in Vd of [^18F]FAHA ([3]; 0.25 mg/kg, Brooke): 12 ± 12% | average % reduction in Vd of [^18F]FAHA ([3]; 0.25 mg/kg, Lulu): 25 ± 8% | average reduction in Vd of [^18F]FAHA ([3]; 0.25 mg/kg): 25± 5% | average reduction in Vd of [^18F]FAHA ([3]; 0.5 mg/kg): 30± 9% | average % reduction in Vd of [^18F]FAHA ([3]; 1 mg/kg, Brooke, averaged over all 6 ROIs (excluding global)): 43 ± 7% | average % reduction in Vd of [^18F]FAHA ([3]; 1 mg/kg, Lulu, averaged over all 6 ROIs (excluding global)): 52 ± 8% | effect on rate of metabolism of [^18F]FAHA in baboon plasma ([4]; SAHA 0.25, 0.5, 1.0 mg/kg iv, dose dependent manner): decrease the rate of metabolism | clinical doses well tolerated [5]: > 5 mg/kg

O=C(O)C[18F] [[^18F]FAC, [^18F]fluoroacetate]
logD (Log D): 0.70 | K1 (2 compartment model, brain uptake of metabolite) [6]: 0.018 ml/min/cc | k2 (2 compartment model) [6]: 0.04 min⁻¹ | k3 (2 compartment model) [6]: 0.008 min⁻¹ | k4 (2 compartment model) [6]: .003 min⁻¹ | % of activity unbound to plasma proteins (plasma proteins): 57.2%

Reference: PMC3167688 (Nuclear medicine and biology, 2009)
